This note sets out measurements from PubChem BioAssay.

Experiment [1] is described as follows: Her2 expression decrease, cell viability multiplex – SKBR3 breast tumor cells, AlphaScreen, ATP viability, primary screen (AID 461;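 active = Her2 level under about 52% in both replicate screens, with viability over 70% of control, limit read from the data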;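 for Her2 level: lower value means less Her2 protein in the cells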;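 for viability: percent of carrier control wells set as 100% viability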). The following applies: SKBR3 Her2 protein level, 18-24 h, measured here: SKBR3 viability, ATP luminescence, at 10 µM. (In general: Bead proximity is the source of the signal in Alpha formats.)
The target in experiment [2] is Receptor tyrosine-protein kinase erbB-2 (Homo sapiens) (UniProt P04626). The description is as above. Particulars: 18-24 h, at 10 µM, stronger effect = lower value.
Sequence of Receptor tyrosine-protein kinase erbB-2 (Homo sapiens) (P04626 whole entry, looked up): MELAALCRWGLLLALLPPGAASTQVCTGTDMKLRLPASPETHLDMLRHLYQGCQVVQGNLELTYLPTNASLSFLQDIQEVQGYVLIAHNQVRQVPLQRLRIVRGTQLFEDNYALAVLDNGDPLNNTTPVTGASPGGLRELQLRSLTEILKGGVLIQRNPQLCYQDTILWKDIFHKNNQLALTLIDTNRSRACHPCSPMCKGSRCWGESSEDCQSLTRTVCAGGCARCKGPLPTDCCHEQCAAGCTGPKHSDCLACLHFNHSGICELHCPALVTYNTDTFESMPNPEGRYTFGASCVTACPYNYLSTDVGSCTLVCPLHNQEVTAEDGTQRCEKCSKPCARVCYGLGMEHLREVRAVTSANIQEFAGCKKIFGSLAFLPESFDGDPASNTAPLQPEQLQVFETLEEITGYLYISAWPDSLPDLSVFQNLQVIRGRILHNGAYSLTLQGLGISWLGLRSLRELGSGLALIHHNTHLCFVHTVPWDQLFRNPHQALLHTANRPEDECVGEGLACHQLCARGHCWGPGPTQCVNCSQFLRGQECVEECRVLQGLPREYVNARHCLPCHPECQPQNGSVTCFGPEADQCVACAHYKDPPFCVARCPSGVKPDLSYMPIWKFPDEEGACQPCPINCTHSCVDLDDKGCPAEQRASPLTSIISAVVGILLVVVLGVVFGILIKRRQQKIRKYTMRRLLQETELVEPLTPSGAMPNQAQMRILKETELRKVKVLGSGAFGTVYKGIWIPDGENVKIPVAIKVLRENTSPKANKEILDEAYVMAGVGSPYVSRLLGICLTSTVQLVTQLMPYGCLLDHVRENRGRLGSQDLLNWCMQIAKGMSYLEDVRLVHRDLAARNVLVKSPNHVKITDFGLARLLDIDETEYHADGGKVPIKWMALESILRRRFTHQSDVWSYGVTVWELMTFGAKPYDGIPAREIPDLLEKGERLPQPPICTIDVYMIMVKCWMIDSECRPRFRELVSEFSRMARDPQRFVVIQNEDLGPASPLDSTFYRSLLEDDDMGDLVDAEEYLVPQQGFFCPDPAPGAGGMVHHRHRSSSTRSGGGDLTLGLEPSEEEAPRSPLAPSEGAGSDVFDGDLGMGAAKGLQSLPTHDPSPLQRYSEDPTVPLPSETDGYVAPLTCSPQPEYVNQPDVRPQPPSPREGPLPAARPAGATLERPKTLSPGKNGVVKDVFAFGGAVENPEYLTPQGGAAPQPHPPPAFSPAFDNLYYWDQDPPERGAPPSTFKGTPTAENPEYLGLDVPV
Experiment [3] can be described thus: reduced viability of SK-BR-3 breast cancer cells – cell-based, 24 h, human, pilot screen (AID 572;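 active = viability at or below 10% of carrier control in both of two separate runs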;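 note: compound exposure lasted between 18 and 24 h rather than exactly 24 h; 100% = carrier-treated control wells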). Particulars: SK-BR-3 viability, CellTiter-Glo luminescence, at 10 µM, stronger effect = lower value. (Cellular ATP, detected with luciferase, serves as a proxy for viable cell number.)
The nature of experiment [4]: HUVEC growth inhibition – cell-based, human, primary screen (AID 575;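 active = viability at or below 30% in both replicate assays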;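 note: 100% = median of untreated cell wells with 0.1% DMSO on each plate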). The following applies: HUVEC proliferation, CellTiter-Glo luminescence, 72 h; at 10 µM; stronger effect = lower value. Summed up: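 System: primary human umbilical vein endothelial cells; Quantity: 1250 endothelial cells in each well; Buffer or medium: supplemented EBM, 2% fetal bovine serum; Doses: one dose, 10 µM final, 0.1% DMSO; Incubation: 72 h compound incubation; Technique: ATP-based CellTiter-Glo luminescent read; Evaluation: percent of median DMSO-control luminescence; Controls: vehicle and MePR control wells.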

Experiment [5] can be described thus: H69AR cell proliferation blockers – human, duplicate replicates, primary screen (AID 580).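 Note: 100% = mean luminescence of untreated wells and 0% = no signal.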 Particulars: H69AR lung tumor cells viability, ATP luminescence, 72 h; at 10 µM; stronger effect = lower value.
Experiment [6] is described as follows: MRP1 drug-resistance reversers in H69AR cells – cell-based, doxorubicin co-treatment, pilot screen (AID 601;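 active = viability loss from added drug above about 55%, and viability with drug at most 40%, in both replicates, limit read from the data, passing the limit was not always enough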). Particulars: CellTiter-Glo, 72 h, at 10 µM; for differential viability (reversal): stronger effect = higher value.
Experiment [7] in a line: yeast transport mutant growth inhibition pilot in 384-well plates, post-Golgi transport modulator project (AID 636; in the data active = inhibition above about 31%). Particulars: absorbance 615 nm, about 18 h, stronger effect = higher value.
A short description of experiment [8]: growth suppression of yeast trafficking mutant, preliminary HTS, modulators of trafficking downstream of Golgi apparatus project, 1536-format plate, OD 615 nm (AID 637; in the data active = inhibition above about 30%). The following applies: yeast transport mutant growth, absorbance 615 nm, 18 h; stronger effect = higher value.
The mark [9] stands for this setting: H69AR cells + 2 uM doxorubicin, measured here: viability with 2 uM doxorubicin, stronger effect = lower value.
[10] abbreviates: H69AR cells, compound alone cytotoxicity.

Activity calls are given as the source filed them.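 Rule for the calls, unless noted: active = viability at or under a set limit in both replicates, limit being median viability minus 3 SD (cut at about 48% in these data, passing the limit was not always enough); inconclusive = at or under the limit in just one replicate; inactive = at or above the limit in both replicates.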

As for `O=C1N=C(N2CCOCC2)CS1`, the viability (usually a read-out of living cells in per cent, often relative to untreated cells) in experiment [1] was 108%; in experiment [3] it was 108% (inactive); in experiment [4], 103% (inactive); in experiment [5], 104% (inactive); in experiment [6] (setting [9]), 98.3%; in experiment [6] (setting [10]), 104%. Besides, the Her2 level in experiment [2] is 110% (inactive). In addition, the differential viability (reversal) in experiment [6] (H69AR cells + 2 uM doxorubicin) is 5.3% (inactive). Moreover, the inhibition (commonly the change of the read-out against control, counted positive when it falls) is -4.27% (inactive) in experiment [7] and -1.45% (inactive) in experiment [8].

Consider `COc1ccc(C2CC(=O)c3c(C)nc(N4CCN(c5ccccc5)CC4)nc3C2)cc1` (stereo not given), for which the viability in experiment [1] is 90%; in experiment [3], 90% (inactive); in experiment [4], 98.5% (inactive); in experiment [5], 97.3% (inactive); in experiment [6] (setting [9]) it was 78.3%; in experiment [6] (setting [10]) it was 97.3%. In addition, the Her2 level in experiment [2] is 88% (inactive). The differential viability (reversal) in experiment [6] (H69AR cells + 2 uM doxorubicin) was 19% (inactive). The inhibition in experiment [7] is 0.79% (inactive); in experiment [8], -5.9% (inactive).

`Cn1c(SCc2ccc3c(c2)OCO3)nnc1-c1ccccc1`: the viability in experiment [1] is 99.5%; in experiment [3], 99.5% (inactive); in experiment [4], 99.1% (inactive); in experiment [5] it was 96.2% (inactive); in experiment [6] (setting [9]) it was 84.4%; in experiment [6] (setting [10]), 96.2%. The Her2 level in experiment [2] was 108% (inactive). For the same compound, the differential viability (reversal) in experiment [6] (H69AR cells + 2 uM doxorubicin) was 11.7% (inactive). The inhibition was 1.45% (inactive) in experiment [7] and -1.11% (inactive) in experiment [8].

For `COC(=O)CN(c1ccc(C)c(Cl)c1)S(C)(=O)=O`, the viability was 108% in experiment [1]; 108% (inactive) in experiment [3]; 99.5% (inactive) in experiment [4]; 101% (inactive) in experiment [5]; 90.5% in experiment [6] (setting [9]); 101% in experiment [6] (setting [10]). In addition, in experiment [2], the Her2 level is 100% (inactive). Further, in experiment [6] (H69AR cells + 2 uM doxorubicin), the differential viability (reversal) is 10.7% (inactive). Besides, the inhibition was -2.27% (inactive) in experiment [7] and -0.81% (inactive) in experiment [8].

Consider `Cc1cc(C)c(S(=O)(=O)Nc2cccnc2)c(C)c1`, for which the viability was 100% in experiment [1]; 100% (inactive) in experiment [3]; 105% (inactive) in experiment [4]; 97.8% (inactive) in experiment [5]; 89.1% in experiment [6] (setting [9]); 97.8% in experiment [6] (setting [10]). Further, in experiment [2], the Her2 level is 91% (inactive). For the same compound, the differential viability (reversal) in experiment [6] (H69AR cells + 2 uM doxorubicin) is 8.71% (inactive). The values for the inhibition in experiment [7] and in experiment [8] were -4.93% (inactive) and -0.16% (inactive), respectively.

Turning to `COCC(=O)N(c1ccc(C(C)C)cc1)C1C=CS(=O)(=O)C1` (stereo not given), the viability in experiment [1] is 93.5%; in experiment [3], 93.5% (inactive); in experiment [4] it was 78.9% (inactive); in experiment [5], 89.6% (inactive); in experiment [6] (setting [9]), 88.8%; in experiment [6] (setting [10]), 89.6%. Moreover, the Her2 level in experiment [2] was 80% (inactive). Besides, the differential viability (reversal) in experiment [6] (H69AR cells + 2 uM doxorubicin) was 0.84% (inactive). In addition, the results for the inhibition in experiment [7] and in experiment [8] were -3.08% (inactive) and 0.83% (inactive), respectively.

For `CCOC(=O)c1cc2n(n1)C(C(F)(F)C(F)(F)F)CC(C)N2` (stereo not given), the viability in experiment [1] was 92%; in experiment [3] it was 92% (inactive); in experiment [4] it was 105% (inactive); in experiment [5], 97.3% (inactive); in experiment [6] (setting [9]), 93%; in experiment [6] (setting [10]), 97.3%. The Her2 level in experiment [2] was 93.5% (inactive). Besides, in experiment [6] (H69AR cells + 2 uM doxorubicin), the differential viability (reversal) was 4.36% (inactive). The inhibition in experiment [7] is -3.73% (inactive); in experiment [8], -0.32% (inactive).

On to `CCOC(=O)CNc1ccc2c(c1)OCO2`, for which the viability in experiment [1] is 88%; in experiment [3], 88% (inactive); in experiment [4], 76.6% (inactive); in experiment [5], 98.7% (inactive); in experiment [6] (setting [9]) it was 85.6%; in experiment [6] (setting [10]), 98.7%. Moreover, the Her2 level in experiment [2] was 90% (inactive). In addition, the differential viability (reversal) in experiment [6] (H69AR cells + 2 uM doxorubicin) was 13.2% (inactive). The inhibition was -5% (inactive) in experiment [7] and -2.3% (inactive) in experiment [8].

With `Cc1nc2sc(C#N)c(N)c2c2c1CCCC2`, the viability in experiment [1] is 95.5%; in experiment [3], 95.5% (inactive); in experiment [4], 85.7% (inactive); in experiment [5], 102% (inactive); in experiment [6] (setting [9]) it was 108%; in experiment [6] (setting [10]) it was 102%. In addition, in experiment [2], the Her2 level was 78.5% (inactive). Besides, the differential viability (reversal) in experiment [6] (H69AR cells + 2 uM doxorubicin) is -6% (inactive). Further, the inhibition in experiment [7] was -1.97% (inactive); in experiment [8] it was 4.36% (inactive).

Turning to `CCn1c(=O)cc(OCC(=O)Nc2cc(C)ccn2)c2ccccc21`, the viability is 80% in experiment [1]; 80% (inactive) in experiment [3]; 73.9% (inactive) in experiment [4]; 86.4% (inactive) in experiment [5]; 89.7% in experiment [6] (setting [9]); 86.4% in experiment [6] (setting [10]). In addition, in experiment [2], the Her2 level was 77% (inactive). Further, in experiment [6] (H69AR cells + 2 uM doxorubicin), the differential viability (reversal) is -3.33% (inactive). The inhibition was -2.89% (inactive) in experiment [7] and -0.55% (inactive) in experiment [8].

Turning to `CN(C)C=Nc1nonc1N`, the viability in experiment [1] is 110%; in experiment [3], 110% (inactive); in experiment [4] it was 95.3% (inactive); in experiment [5] it was 94.1% (inactive); in experiment [6] (setting [9]), 91.4%; in experiment [6] (setting [10]), 94.1%. Also, the Her2 level in experiment [2] was 106% (inactive). Further, the differential viability (reversal) in experiment [6] (H69AR cells + 2 uM doxorubicin) was 2.63% (inactive). The inhibition in experiment [7] was -5.53% (inactive); in experiment [8] it was 1.97% (inactive).

Take `O=c1oc2ccccc2c(O)c1C=NCc1ccccn1`: the viability is 88% in experiment [1]; 88% (inactive) in experiment [3]; 67.6% (inactive) in experiment [4]; 76.8% (inactive) in experiment [5]; 87.3% in experiment [6] (setting [9]); 76.8% in experiment [6] (setting [10]). The Her2 level in experiment [2] is 93.5% (inactive). In addition, in experiment [6] (H69AR cells + 2 uM doxorubicin), the differential viability (reversal) is -10.5% (inactive). The values for the inhibition in experiment [7] and in experiment [8] were -8.11% (inactive) and -5.57% (inactive), respectively.

Consider `c1ccc(CNc2ccc3c(c2)ncn3C2CCCCC2)nc1`, for which the viability in experiment [1] was 97%; in experiment [3], 97% (inactive); in experiment [4], 96% (inactive); in experiment [5], 96.8% (inactive); in experiment [6] (setting [9]), 93.8%; in experiment [6] (setting [10]), 96.8%. In addition, the Her2 level in experiment [2] is 107% (inactive). Moreover, in experiment [6] (H69AR cells + 2 uM doxorubicin), the differential viability (reversal) was 2.95% (inactive). The inhibition was -1.05% (inactive) in experiment [7] and -2.73% (inactive) in experiment [8].

Turning to `CCOC(=O)C(NC(=O)Nc1ccccc1)(OCC)C(F)(F)F` (stereo not given), the viability in experiment [1] is 114%; in experiment [3], 114% (inactive); in experiment [4], 84.5% (inactive); in experiment [5], 93.3% (inactive); in experiment [6] (setting [9]), 86.5%; in experiment [6] (setting [10]), 93.3%. The Her2 level in experiment [2] is 98% (inactive). Moreover, the differential viability (reversal) in experiment [6] (H69AR cells + 2 uM doxorubicin) was 6.82% (inactive). The inhibition in experiment [7] is -0.26% (inactive); in experiment [8], 12.1% (inactive).
